Structures are written as SMILES. pIC50: −log10 of the molar value. A value given as a limit tells only on which side of the number the result lay.

Data on two compounds can be found in ChEMBL document CHEMBL1148583, “Substituted 2-thioxoimidazolidin-4-ones and imidazolidine-2,4-diones as fatty acid amide hydrolase inhibitors templates” (J Med Chem, 2006).

Test [1] has as its target T1, Fatty-acid amide hydrolase 1 (Rattus norvegicus, UniProt P97612).
T1 sequence (P97612 whole entry): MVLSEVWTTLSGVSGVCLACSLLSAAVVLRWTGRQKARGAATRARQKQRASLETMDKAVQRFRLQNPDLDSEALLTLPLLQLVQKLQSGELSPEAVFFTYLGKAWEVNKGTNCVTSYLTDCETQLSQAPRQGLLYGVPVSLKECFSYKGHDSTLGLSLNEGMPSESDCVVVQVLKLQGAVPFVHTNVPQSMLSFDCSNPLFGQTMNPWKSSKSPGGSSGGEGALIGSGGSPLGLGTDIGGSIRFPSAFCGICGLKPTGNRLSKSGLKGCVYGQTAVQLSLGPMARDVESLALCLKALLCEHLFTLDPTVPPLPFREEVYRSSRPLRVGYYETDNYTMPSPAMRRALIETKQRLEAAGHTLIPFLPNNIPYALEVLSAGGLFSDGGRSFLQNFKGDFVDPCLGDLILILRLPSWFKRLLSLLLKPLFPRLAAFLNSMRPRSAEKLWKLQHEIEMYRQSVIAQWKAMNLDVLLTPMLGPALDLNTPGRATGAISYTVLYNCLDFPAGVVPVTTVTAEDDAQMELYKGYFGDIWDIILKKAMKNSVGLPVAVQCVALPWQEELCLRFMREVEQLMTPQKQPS
Briefly: Inhibitory activity against FAAH in Wistar rat brain homogenate at pH 9.0. It counts as tissue-based. The essentials: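 Enzyme from male Wistar rat (250-300 g) brain membranes, washed by 36 000g spins and kept at -80 °C. Anandamide hydrolysis at pH 9.0 in 10 mM Tris-HCl, 1 mM EDTA, 0.1% BSA, 37 °C for 10 min. Stopped with cold chloroform/methanol, then the methanol/buffer phase was counted for radioactivity. Inhibition curves run ≥3 times in duplicate; IC50 by nonlinear regression, given as pI50 ± SEM.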

The target of test [2] is Cannabinoid receptor 1 (Homo sapiens) (UniProt P21554). In words: Displacement of [3H]SR141716A from human CB1 expressed in CHO cells at 10 uM. It counts as cell-based. The essentials: (§1)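 Membranes from CHO cells expressing hCB1 or hCB2 (40 µg per tube). Radioligand was 1 nM [3H]-SR141716A for CB1 or 1 nM [3H]-CP-55,940 for CB2. Competitor at 10 µM; nonspecific binding defined with 10 µM HU-210. Incubation 1 h at 30 °C in 50 mM Tris-HCl, 3 mM MgCl2, 1 mM EDTA, 0.5% BSA, pH 7.4. Filtered on PEI-treated GF/B and counted. Result is % displacement, ≥3 runs in duplicate, mean ± SEM.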
Sequence of Cannabinoid receptor 1 (Homo sapiens) (P21554 whole entry): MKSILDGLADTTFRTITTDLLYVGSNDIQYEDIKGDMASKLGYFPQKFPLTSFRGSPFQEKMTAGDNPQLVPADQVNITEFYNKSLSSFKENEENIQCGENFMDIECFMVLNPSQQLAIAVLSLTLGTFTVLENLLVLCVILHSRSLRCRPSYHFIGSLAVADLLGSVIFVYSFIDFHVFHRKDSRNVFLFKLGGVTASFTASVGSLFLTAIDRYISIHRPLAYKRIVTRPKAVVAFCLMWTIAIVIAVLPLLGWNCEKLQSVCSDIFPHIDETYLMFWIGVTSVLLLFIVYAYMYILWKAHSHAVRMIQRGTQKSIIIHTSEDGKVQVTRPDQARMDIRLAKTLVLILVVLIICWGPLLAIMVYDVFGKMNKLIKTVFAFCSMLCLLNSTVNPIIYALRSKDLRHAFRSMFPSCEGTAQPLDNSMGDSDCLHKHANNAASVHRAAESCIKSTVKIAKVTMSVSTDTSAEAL
(Displacement assays read how much labelled ligand stays bound in the presence of the test substance.)

Test [3] has as its target Cannabinoid receptor 2 (Homo sapiens) (UniProt P34972). Briefly: Displacement of [3H]CP-55940 from human CB2 expressed in CHO cells at 10 uM. It counts as cell-based. The essentials: as §1

Sequence of Cannabinoid receptor 2 (Homo sapiens) (P34972 whole entry): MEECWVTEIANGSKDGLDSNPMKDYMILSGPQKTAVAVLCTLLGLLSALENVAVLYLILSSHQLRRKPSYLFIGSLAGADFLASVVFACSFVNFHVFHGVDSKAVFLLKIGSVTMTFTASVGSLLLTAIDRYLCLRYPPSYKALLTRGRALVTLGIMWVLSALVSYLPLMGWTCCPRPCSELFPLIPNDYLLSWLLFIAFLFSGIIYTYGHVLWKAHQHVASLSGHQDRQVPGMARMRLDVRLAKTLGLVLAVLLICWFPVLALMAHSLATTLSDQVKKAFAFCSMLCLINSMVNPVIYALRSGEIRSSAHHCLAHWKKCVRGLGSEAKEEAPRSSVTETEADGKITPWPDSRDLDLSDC

As to `CCCCCCCCCCN1C(=O)C(c2ccccc2)(c2ccccc2)NC1=S`, in test [1], the pIC50 is 5.87. Also, the Activity was less than 10% in test [2] and less than 20% in test [3].
Consider `CCCCCCCN1C(=O)NC(c2ccccc2)(c2ccccc2)C1=O`, for which, in test [1], the pIC50 was 5.08. Besides, the figures for the Activity in test [2] and in test [3] were 23.4% and less than 20%, respectively.

By pIC50 is commonly meant the negative decadic logarithm of the IC50, by convention in mol/L. A higher pIC50 goes with a small IC50.
